Source: PubChem BioAssay (several laboratories)
Myeloid diff 2 = compounds promoting myeloid differentiation | ER-HoxA9 myeloid progenitors, lysozyme-GFP differentiation, flow cytometry | calls only at 10 µM | actives 1% (n = 360,000) | AID 624256;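 active means normalized GFP-positive differentiation at or above the plate's own cutoff, the solvent-only control mean plus 3 SD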;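 further: cells exposed to compound for four days before flow analysis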
ABCB6 inh MLPCN = human ABCB6 transporter inhibition. Q9NP58. K562-ABCB6 porphyrin accumulation, flow cytometry, 1 h; active compounds read low. fluorescence ratio to DMSO, % at 10 µM. actives 0.19% (n = 360,000);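 active means fluorescence ratio to DMSO below 75%, the collection mean minus 3 SD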;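 further: signal is porphyrin accumulated inside mitochondria; lower ratio means ABCB6 inhibition with less porphyrin fluorescence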
XiGFP reactiv = reactivates the inactive X chromosome in mouse fibroblasts | XiGFP mouse fibroblasts, % GFP-positive cells imaging, 3 d; cells co-treated with 5-aza-dC sensitizer; scaled so ellipticine positive control = 100% | AID 743238 | actives 0.055% (n = 360,000) | activation, % at 7.58 µM;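 active means mean normalized replicate activation at least 10% and every replicate at or above 10%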
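Material: XiGFP fibroblasts, SV40-immortalized. Buffer or medium: DMEM plus 5-aza-dC sensitizer. Compound: single concentration per compound, delivered by pin transfer. Times: 3 days compound exposure. Controls: ellipticine 6 µM.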
Numbers stand for hits; – = inactive; · = no result shown; + = active, no number. Only a selection was taken, and hits are over-represented in it overall.

SMILES	Myeloid diff 2	ABCB6 inh MLPCN	XiGFP reactiv
C[C@@H](c1ccccc1)N1C[C@H](COCc2ccccc2)Oc2cc(N3CC[C@@H](O)C3)ccc2S1(=O)=O	+	–	–
COc1ccc(/C=C/C(=O)c2ccc(O)cc2)cc1CN1CCOCC1	+	–	–
CNc1ccc2c3c(cccc13)C(=O)N(C)C2=O	+	–	–
COc1ccc(N=C(N)N=C(N)N)c(OC)c1	–	–	–
O=[N+]([O-])c1cc([N+](=O)[O-])c(Oc2cccc(Cl)c2Cl)cc1NN1CCCCC1	–	–	–
CCOC(=O)[C@H]1[C@H]2COc3ccccc3[C@@H]2N2C(=O)CNC(=O)[C@@]12C	+	–	–
COc1ccc(NC(=O)CSc2n[nH]c(-c3ccco3)n2)cc1	+	–	–
C[C@@H]1CN([C@H](C)CO)C(=O)Cc2cc(NC(=O)Nc3ccccc3)ccc2O[C@@H]1CN(C)S(C)(=O)=O	·	·	–
Oc1ccc(Oc2ccc(Oc3ccc(O)cc3)cc2)cc1	+	–	–
C[C@@H]1CN([C@@H](C)CO)C(=O)c2cc(C#Cc3ccccn3)cnc2O[C@@H]1CN(C)C(=O)c1ccccn1	·	·	–
Cc1ccccc1-c1cnc2c(c1)C(=O)N([C@H](C)CO)C[C@H](C)[C@H](CN(C)C(=O)c1cccnc1)O2	·	·	–
FC(F)(F)c1ccc(C2[C@H]3CN(Cc4cccnc4)[C@H](c4ccccc4)C34CC2(c2cccnc2)C4)cc1 (stereo not given in full)	–	–	–
C[C@H](CO)N1C[C@H](C)[C@H](CN(C)Cc2ccccc2)Oc2ncc(C3=CCCC3)cc2C1=O	·	·	–
CN1C(=O)c2cc(NC(=O)c3cccs3)ccc2OC[C@@H]2O[C@@H](CC(=O)O)CC[C@@H]21	·	·	–
CC(Cc1c[nH]c2ccccc12)NC(=O)OCCCl (stereo not given)	+	–	–
CCCC#Cc1ccc([C@H]2[C@@H](CO)N3C(=O)CN(C(=O)Nc4ccccc4)C[C@H]23)cc1	·	·	–
CC(C)C(=O)Nc1ccc2c(c1)C(=O)N(C)[C@H]1CC[C@H](CC(=O)NC3CCCC3)O[C@H]1CO2	·	·	–
CN(C)C(=O)c1cccc(-c2ccccc2[C@H]2[C@@H](CO)N(C(=O)C3CCCC3)[C@H]2C#N)c1	·	·	–
CCCN1CCc2c(sc3nc(SC)n(-c4ccccc4)c(=O)c23)C1	·	–	–
O=C(c1ccncc1)N1CCN(C(=O)c2ccco2)CC1	–	–	·
COC(=O)[C@H]1[C@H]2C[C@@H]3c4[nH]c5cc(OC)ccc5c4CCN3C[C@H]2C[C@@H](OC(=O)/C=C/c2cc(OC)c(OC)c(OC)c2)[C@@H]1OC	–	–	–
Cc1noc(C)c1NC(=O)Nc1ccc2c(c1)C(=O)N(C)[C@H]1CC[C@H](CC(=O)N(C)C)O[C@@H]1CO2	·	·	–
O=C(c1cccc(F)c1)N1C[C@H]2[C@@H](c3ccccc31)[C@H](CO)N2C(=O)c1ccccn1	·	·	–
C[C@@H]1CCCCO[C@@H](CN(C)C)[C@H](C)CN([C@@H](C)CO)C(=O)c2cc(NC(=O)CCC(F)(F)F)ccc2O1	·	·	–
CCCC#Cc1ccc2c(c1)O[C@@H](CN(C)S(=O)(=O)c1cccc(OC)c1)[C@@H](C)CN([C@@H](C)CO)S2(=O)=O	·	·	–
SMILES	Myeloid diff 2	ABCB6 inh MLPCN	XiGFP reactiv
CCc1ccccc1NC(=O)C1CCN(S(C)(=O)=O)CC1	+	–	–
COc1ccccc1CCNC(=O)c1ccc(NC(=O)CC2SC(N3CCCCC3)=NC2=O)cc1 (stereo not given)	–	–	–
COc1ccc(F)cc1C(=O)C1CCCN(C(=O)C2=C(C)OCCO2)C1 (stereo not given)	+	–	–
C[C@H]1CN([C@@H](C)CO)C(=O)c2cc(NC(=O)CCC(F)(F)F)ccc2O[C@@H]1CN(C)C(=O)Nc1ccc(C(F)(F)F)cc1	·	·	–
CN(C)C(=O)c1ccc(-c2ccc([C@H]3[C@H](CO)N4C(=O)CN(C(=O)CC5CC5)C[C@@H]34)cc2)cc1	·	·	–
CC=Cc1ccc2n(c1=O)C[C@@H]1[C@@H](CO)[C@H](C(=O)N(C)C)[C@H]2N1CC1CCCC1 (mixture of isomers)	·	·	–
COc1ccc2c3c([nH]c2c1)[C@@H](CO)N(Cc1nccs1)CC31CN(C(=O)C2CCCCC2)C1	·	·	–
O=C(C[C@@H]1CC[C@@H](NS(=O)(=O)c2ccc(F)cc2)[C@@H](CO)O1)NCc1ccccc1F	·	·	–
COc1ccccc1CNC(=O)C[C@@H]1C=C[C@@H](NC(=O)CN(C)C)[C@H](CO)O1	·	·	–
COC(=O)c1c(N)n(-c2ccc(NC(C)=O)cc2)c2nc3ccccc3nc12	+	–	·
O=C(C[C@H]1CC[C@H]2[C@@H](COC[C@H](O)CN2CCc2ccccc2)O1)NCCCN1CCOCC1	·	·	–
Cc1cccc(NC(=O)CS(=O)(=O)c2cn(C)c3ccccc23)c1C	+	–	·
CCOC(=O)C1=C(C)NC2=C(C(=O)CC(c3cccs3)C2)C1c1cccs1 (stereo not given)	+	–	·
C[C@@H]1CN([C@H](C)CO)S(=O)(=O)c2ccc(C3=CCCCC3)cc2O[C@H]1CN(C)C(=O)c1ccccc1	·	·	–
Cc1[nH]c2ccccc2c1C(=O)CSc1nc2cc(S(=O)(=O)N3CCCCC3)ccc2o1	–	69	·
C[C@@H]1CN([C@@H](C)CO)C(=O)c2cc(-c3ccccc3)cnc2O[C@@H]1CN(C)C(=O)Cc1cccnc1	·	·	–
Cc1ccccc1Cc1c(C)nc2nc(SCC(=O)NCc3ccco3)nn2c1C	–	–	·
CCOC(=O)c1nc2cc3n(c(CC(C)C)c-2c1C)CC(C)=C3C	+	–	·
CCOC(=O)c1c(/N=C/c2ccc(OC)cc2O)sc2c1CCN(C)C2	–	–	–
COc1ccccc1C(=O)Nc1ccc2c(c1)OC[C@@H](C)N(CC1CC1)C[C@H](C)[C@H](OC)CN(C)C2=O	·	·	–
C[C@@H]1CN([C@H](C)CO)C(=O)CCCn2cc(nn2)CO[C@@H]1CN(C)C(=O)c1cc(-c2ccccc2)on1	·	·	–
Cc1noc(C)c1S(=O)(=O)Nc1cccc2c1O[C@H](CN(C)S(=O)(=O)c1c(C)noc1C)[C@H](C)CN([C@@H](C)CO)C2=O	·	·	–
C[C@@H]1CCCCO[C@@H](CN(C)Cc2ccncc2)[C@@H](C)CN([C@H](C)CO)C(=O)c2cc(NS(C)(=O)=O)ccc2O1	·	·	–
COCCCNC(=O)CCn1c(=O)c2ccccc2n(CC(=O)Nc2c(C)cccc2C)c1=O	–	–	·
O=C(Nc1ccccc1N1CCCC1)c1cc2ccccc2o1	–	–	·
SMILES	Myeloid diff 2	ABCB6 inh MLPCN	XiGFP reactiv
CN(C)c1ccc(/C=C(/C#N)C(=O)NCc2ccccc2)o1	–	–	17
CC(=O)N(C)C[C@@H]1Oc2ncccc2C(=O)N(C)C[C@H]1C	·	·	–
CCC(=O)N1CC2(C1)[C@H](c1ccccc1)[C@@H](CO)N2Cc1cccc(Cl)c1	·	·	–
Cc1ccccc1C(=O)NCC(=O)OCC(=O)NNC(=O)c1ccccc1F	–	–	–
O=C(O)c1ccccc1NC(=O)c1ccccc1Nc1ccccc1	+	–	–
CCOC(=O)[C@H]1[C@H]2COc3ccccc3[C@@H]2N2C(=O)c3cc(F)c(F)cc3NC(=O)[C@@]12C	–	–	–
O=C(Cc1ccc([N+](=O)[O-])cc1)c1ccccc1	+	–	–
CCCN(C)C[C@H]1Oc2ncc(C#CCN(C)C)cc2C(=O)N([C@@H](C)CO)C[C@@H]1C	·	·	–
